Experimental data taken from ChEMBL document CHEMBL1137744, “Parallel synthesis, molecular modelling and further structure-activity relationship studies of new acylthiocarbamates as potent non-nucleoside HIV-1 reverse transcriptase inhibitors” (Eur J Med Chem, 2009).
Active and inactive are the calls of the source. No cut-off for these calls is given here.

Tests used:
[1] = Selectivity index, ratio of CC50 for human MT4 cells to EC50 for HIV1 3B; type: toxicity, cell-based; details: read-out: Ratio CC50/EC50
Summary of the method: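 Computed as CC50/EC50. Both come from MTT readings in MT-4 cells: CC50 is 50% viability loss in mock-infected cells, and EC50 is 50% protection from HIV-1-induced cytopathogenicity. Each is the mean of three experiments.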

[2] = Cytotoxicity against human MT4 cells by MTT assay; type: cell-based
Summary of the method: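 Uninfected (mock-infected) MT-4 cells were exposed to compound and viability was read by MTT. CC50 is the concentration cutting viability by 50%. Values are means of three separate experiments, with triplicate samples varying by less than 10%.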

[3] = tested on: Human immunodeficiency virus 1; test: Antiviral activity against HIV1 3B infected in human MT4 cells assessed as inhibition of virus-induced cytopathogenicity by MTT assay; type: functional, organism-based; details: Human immunodeficiency virus 1, 3B
Summary of the method: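 MT-4 cells infected with HIV-1 and read by MTT viability. EC50 is the concentration giving 50% protection of cells from virus-induced cytopathogenicity. Values are means of three separate experiments, with variation among triplicate samples under 10%.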

[4] = tested on: Human immunodeficiency virus 1; test: Antiviral activity against HIV1 3B expressing reverse transcriptase K103N/Y181C double mutant infected in human MT4 cells assessed as inhibition of virus-induced cytopathogenicity by MTT assay; type: functional, organism-based
[5] = tested on: Human immunodeficiency virus 1; test: Antiviral activity against HIV1 3B expressing reverse transcriptase Y181C mutant infected in human MT4 cells assessed as inhibition of virus-induced cytopathogenicity by MTT assay; type: functional, organism-based; details: Human immunodeficiency virus 1, 3B
Summary of the method: (§1)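 MT-4 cells infected with HIV-1 carrying the Y181C RT mutation, alongside wild-type virus. EC50 is the concentration giving 50% protection from virus-induced cytopathogenicity, read by MTT. Values are means of three separate experiments run in triplicate. The ratio is EC50(Y181C)/EC50(wt).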

[6] = tested on: Human immunodeficiency virus 1; test: Ratio of EC50 for HIV1 3B expressing reverse transcriptase Y181C mutant to EC50 for HIV1 3B; type: functional; summary of the method: as §1

Structure (SMILES) | selectivity ratio [1] | CC50 [2] | EC50 [3] | Activity [4] | EC50 [5] | Ratio EC50 [6]
Cc1ccc(N(C(=O)c2cc(F)ccc2F)C(=S)OCCN2C(=O)c3ccccc3C2=O)cc1 | 1550 | 62 µM | 0.04 µM | – | – | –
COc1cccc(OC)c1C(=O)N(C(=S)OCCN1C(=O)c2ccccc2C1=O)c1ccc(C)cc1 | 1.6 | 36 µM | 22 µM | – | – | –
O=C1c2ccccc2C(=O)N1CCOC(=S)N(C(=O)c1cccc([N+](=O)[O-])c1)c1ccc(Cl)cc1 | 12000 | 18 µM | 0.0015 µM | – | – | –
O=C1c2ccccc2C(=O)N1CCOC(=S)N(C(=O)c1ccc(Cl)c(Cl)c1)c1ccc(Cl)cc1 | 3890 | 35 µM | 0.009 µM | – | – | –
O=C1c2ccccc2C(=O)N1CCOC(=S)N(C(=O)c1ccc(Cl)c(Cl)c1)c1ccccc1 | 104 | 52 µM | 0.5 µM | – | – | –
O=C1c2ccccc2C(=O)N1CCOC(=S)N(C(=O)c1cccc2ccccc12)c1ccc(Cl)cc1 | 200 | 6 µM | 0.03 µM | – | – | –
Cc1ccc(N(C(=O)c2c(Cl)cccc2Cl)C(=S)OCCN2C(=O)c3ccccc3C2=O)cc1 | 2.4 | 22 µM | 9 µM | – | – | –
O=C1c2ccccc2C(=O)N1CCOC(=S)N(C(=O)c1ccc([N+](=O)[O-])cc1Cl)c1ccc(Cl)cc1 | 2380 | 19 µM | 0.008 µM | – | – | –
Cc1ccc(N(C(=O)c2ccc(Cl)c([N+](=O)[O-])c2)C(=S)OCCN2C(=O)c3ccccc3C2=O)cc1 | 783 | 47 µM | 0.06 µM | – | – | –
O=C1c2ccccc2C(=O)N1COC(=S)N(C(=O)c1cccc([N+](=O)[O-])c1)c1ccc(Cl)cc1 | – | > 100 µM | > 100 µM | – | – | –
Cc1ccc(N(C(=O)c2ccccc2[N+](=O)[O-])C(=S)OCCN2C(=O)c3ccccc3C2=O)cc1 | 250 | 100 µM | 0.4 µM | – | – | –
O=C1c2ccccc2C(=O)N1CCOC(=S)N(C(=O)c1cc([N+](=O)[O-])ccc1Cl)c1ccc(Cl)cc1 | 643 | 45 µM | 0.07 µM | – | – | –
O=C1c2ccccc2C(=O)N1CCOC(=S)N(C(=O)c1ccco1)c1cc(Cl)cc(Cl)c1 | – | > 100 µM | > 100 µM | – | – | –
Cc1ccc(N(C(=O)c2c(F)cccc2F)C(=S)OCCN2C(=O)c3ccccc3C2=O)cc1 | 65 | 65 µM | 1 µM | – | – | –
Cc1ccc2c(c1)C(=O)N(CCOC(=S)N(C(=O)c1cccc([N+](=O)[O-])c1)c1ccc(Cl)cc1)C2=O | > 2000 | > 100 µM | 0.05 µM | – | – | –
O=C1c2ccccc2C(=O)N1CCOC(=S)N(C(=O)c1ccc(Cl)nc1)c1ccc(Cl)cc1 | – | – | 0.006 µM | – | – | –
Cc1ccc(N(C(=O)c2cccc([N+](=O)[O-])c2)C(=S)OCCN2C(=O)c3ccccc3C2=O)cc1 | 5000 | 100 µM | 0.02 µM | – | – | –
Cc1ccc(N(C(=O)c2ccc([N+](=O)[O-])cc2Cl)C(=S)OCCN2C(=O)c3ccccc3C2=O)cc1 | 189 | 17 µM | 0.09 µM | – | – | –
O=C1c2ccccc2C(=O)N1CCOC(=S)N(C(=O)c1ccc(Cl)cc1Cl)c1ccc(Cl)cc1 | 600 | 18 µM | 0.03 µM | – | – | –
Cc1ccc(N(C(=O)c2cccc(Cl)c2Cl)C(=S)OCCN2C(=O)c3ccccc3C2=O)cc1 | 175 | 35 µM | 0.2 µM | – | – | –
O=C1c2ccccc2C(=O)N1CCOC(=S)N(C(=O)c1c(F)cccc1F)c1ccc(Cl)cc1 | 1950 | 39 µM | 0.02 µM | – | – | –
S=C(NCCc1ccccn1)Nc1ccc(Br)cn1 [TROVIRDINE] | 3000 | – | – | inactive | 1.2 µM | 60
COc1cccc(OC)c1C(=O)N(C(=S)OCCN1C(=O)c2ccccc2C1=O)c1ccc(Cl)cc1 | 172 | 69 µM | 0.4 µM | – | – | –
O=C1c2ccccc2C(=O)N1CCOC(=S)N(C(=O)c1cccnc1Cl)c1ccc(Cl)cc1 | – | – | 0.005 µM | – | – | –
O=C1c2ccccc2C(=O)N1CCOC(=S)N(C(=O)c1ccccc1[N+](=O)[O-])c1ccc(Cl)cc1 | 300 | 21 µM | 0.07 µM | – | – | –
O=C1c2ccccc2C(=O)N1CCOC(=S)N(C(=O)c1cccs1)c1ccc(Cl)cc1 | – | – | 0.008 µM | – | – | –
Cc1ccc(N(C(=O)c2ccc(F)cc2F)C(=S)OCCN2C(=O)c3ccccc3C2=O)cc1 | 667 | 20 µM | 0.03 µM | – | – | –
O=C1c2ccccc2C(=O)N1CCOC(=S)N(C(=O)c1ccco1)c1cccc(Cl)c1Cl | – | 100 µM | > 100 µM | – | – | –

Structure (SMILES) | selectivity ratio [1] | CC50 [2] | EC50 [3] | Activity [4] | EC50 [5] | Ratio EC50 [6]
Cc1ccc(N(C(=O)c2ccc(Cl)c(Cl)c2)C(=S)OCCN2C(=O)c3ccccc3C2=O)cc1 | 340 | 17 µM | 0.05 µM | – | – | –
CC(CN1C(=O)c2ccccc2C1=O)OC(=S)N(C(=O)c1cccc([N+](=O)[O-])c1)c1ccc(Cl)cc1 (racemic) | 44.3 | 31 µM | 0.7 µM | – | – | –
Cc1ccc(N(C(=O)c2ccc([N+](=O)[O-])cc2)C(=S)OCCN2C(=O)c3ccccc3C2=O)cc1 | 1930 | 58 µM | 0.03 µM | – | – | –
O=C1c2ccccc2C(=O)N1CCOC(=S)N(C(=O)c1c(Cl)cccc1Cl)c1ccc(Cl)cc1 | 3.6 | 20 µM | 5.6 µM | – | – | –
O=C1c2ccccc2C(=O)N1CCOC(=S)N(C(=O)c1ccco1)c1ccc(Cl)c(Cl)c1 | 145 | 100 µM | 0.69 µM | – | – | –
O=C1c2ccccc2C(=O)N1CCOC(=S)N(C(=O)c1ccccc1)c1ccccc1 | – | – | 0.4 µM | – | – | –
Cc1ccc2c(c1)C(=O)N(CCOC(=S)N(C(=O)c1cccs1)c1ccc(Cl)cc1)C2=O | > 5000 | > 100 µM | 0.02 µM | – | – | –
O=C1c2ccccc2C(=O)N1CCOC(=S)N(C(=O)c1cccc([N+](=O)[O-])c1)c1c(Cl)cc(Cl)cc1Cl | – | 20 µM | > 20 µM | – | – | –
O=C1c2ccccc2C(=O)N1CCOC(=S)N(C(=O)c1ccco1)c1ccc(Cl)cc1 | – | – | 0.007 µM | – | – | –
Cc1ccc(C(=O)N(C(=S)OCCN2C(=O)c3ccccc3C2=O)c2ccc(C)cc2)cc1 | 4150 | 83 µM | 0.02 µM | – | – | –
O=C1c2ccccc2C(=O)N1CCOC(=S)N(C(=O)c1ccc(Cl)cc1)c1ccc(Cl)cc1 | – | – | 0.025 µM | – | – | –
O=C1c2ccccc2C(=O)N1CCOC(=S)N(C(=O)c1cc(F)cc(F)c1)c1ccc(Cl)cc1 | 8430 | 59 µM | 0.007 µM | – | – | –
O=C1Nc2ccc(Cl)cc2[C@@](C#CC2CC2)(C(F)(F)F)O1 [EFAVIRENZ] | – | – | – | inactive | 0.01 µM | –
O=C1c2ccccc2C(=O)N1CCOC(=S)N(C(=O)c1cccc([N+](=O)[O-])c1)c1c(Cl)cccc1Cl | 3.4 | 58 µM | 17 µM | – | – | –
Cc1ccc(N(C(=O)c2ccc(Br)c(C)c2)C(=S)OCCN2C(=O)c3ccccc3C2=O)cc1 | > 2000 | > 100 µM | 0.05 µM | – | – | –
Cc1ccc(N(C(=O)c2ccccc2C)C(=S)OCCN2C(=O)c3ccccc3C2=O)cc1 | > 500 | > 100 µM | 0.2 µM | – | – | –
O=C1c2ccccc2C(=O)N1CCCOC(=S)N(C(=O)c1cccc([N+](=O)[O-])c1)c1ccc(Cl)cc1 | 1.8 | 53 µM | 29 µM | – | – | –
Cc1ccc(N(C(=O)c2ccc(Cl)cc2Cl)C(=S)OCCN2C(=O)c3ccccc3C2=O)cc1 | 163 | 49 µM | 0.3 µM | – | – | –
O=C1c2ccccc2C(=O)N1CCOC(=S)N(C(=O)c1ccco1)c1ccc(Cl)cc1Cl | > 38 | > 100 µM | 2.6 µM | – | – | –
CCCCCOc1ccc(C(=O)N(C(=S)OCCN2C(=O)c3ccccc3C2=O)c2ccc(F)cc2)cc1 | > 11.8 | > 100 µM | 8.5 µM | – | – | –
O=C1c2ccccc2C(=O)N1CCOC(=S)N(C(=O)c1ccc(C(F)(F)F)cc1)c1ccc(Cl)cc1 | 2000 | 10 µM | 0.005 µM | – | – | –
Cc1ccc(N(C(=O)c2cc(F)cc(F)c2)C(=S)OCCN2C(=O)c3ccccc3C2=O)cc1 | 1080 | 54 µM | 0.05 µM | – | – | –
Cc1ccc(N(C(=O)c2cccc(C)c2)C(=S)OCCN2C(=O)c3ccccc3C2=O)cc1 | > 2500 | > 100 µM | 0.04 µM | – | – | –
O=C1c2ccccc2C(=O)N1CCOC(=S)N(C(=O)c1ccc(Cl)c([N+](=O)[O-])c1)c1ccccc1 | 146 | 51 µM | 0.35 µM | – | – | –
Cc1ccccc1C(=O)N(C(=S)OCCN1C(=O)c2ccccc2C1=O)c1ccc(Cl)cc1 | 525 | 21 µM | 0.04 µM | – | – | –
O=C1c2ccccc2C(=O)N1CCOC(=S)N(C(=O)c1ccc(Br)cc1)c1ccc(Br)cc1 | 2090 | 73 µM | 0.035 µM | – | – | –
O=C1c2ccccc2C(=O)N1CCOC(=S)N(C(=O)c1ccccc1)c1ccc(Cl)cc1 | – | – | 0.1 µM | – | – | –
